Reference: PubChem BioAssay AID588621 (Sanford-Burnham Center for Chemical Genomics, 2011)
Hit rate of the full screen: of about 360,000 compounds, about 890 (0.25%) were called active.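 Rule for the calls: active = inhibition at 20 µM, scaled per plate between control wells, above about 37% (limit read from the data); inactive = the rest.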 Many of the other results were omitted from the sample, so actives are more common in it than they were.

target: Tyrosine-protein phosphatase non-receptor type 5 (Homo sapiens) (UniProt P54829); assay: STEP phosphatase inhibitors, primary screen, biochemical, fluorescence intensity, uHTS (AID 588621); settings: recombinant STEP, OMFP fluorogenic substrate, at 20 µM, hits give high values;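 note: 0% = DMSO with enzyme and substrate and 100% = substrate only without enzyme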
Method in brief: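 Material: STEP (striatal-enriched tyrosine phosphatase) enzyme, cell-free | Medium: 50 mM Bis-Tris pH 6.0 with 2.5 mM DTT and 0.005% Tween 20 | Read-out: Percent inhibition scaled to no-enzyme and uninhibited-enzyme controls, plate-pattern corrected | Signal: Fluorescence read at 480 nm ex / 540 nm em | Times: 20 min reaction, room temperature, in the dark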

Sequence of Tyrosine-protein phosphatase non-receptor type 5 (Homo sapiens) (P54829 whole entry, looked up): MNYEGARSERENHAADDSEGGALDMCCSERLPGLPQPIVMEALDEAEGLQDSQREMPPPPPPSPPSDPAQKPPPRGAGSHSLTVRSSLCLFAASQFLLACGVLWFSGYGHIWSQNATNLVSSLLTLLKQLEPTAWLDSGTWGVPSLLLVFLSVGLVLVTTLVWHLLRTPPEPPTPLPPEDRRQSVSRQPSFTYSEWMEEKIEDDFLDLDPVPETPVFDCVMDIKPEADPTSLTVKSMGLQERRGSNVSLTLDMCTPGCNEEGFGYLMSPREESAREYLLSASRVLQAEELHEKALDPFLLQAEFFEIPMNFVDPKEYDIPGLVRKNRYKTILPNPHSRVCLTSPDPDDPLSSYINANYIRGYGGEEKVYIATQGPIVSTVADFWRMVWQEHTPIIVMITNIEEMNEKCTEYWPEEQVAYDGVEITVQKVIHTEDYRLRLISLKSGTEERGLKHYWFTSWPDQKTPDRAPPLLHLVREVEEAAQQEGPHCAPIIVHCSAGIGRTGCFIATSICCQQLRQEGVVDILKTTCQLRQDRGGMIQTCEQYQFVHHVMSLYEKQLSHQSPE

inhibition, active:
O=c1ccc2c(-c3ccccc3S(=O)(=O)O)c3ccc(O)c(O)c3oc-2c1O 96.8%
Cc1cccc(-n2c(N)c(C(=O)N3CCN(C)CC3)sc2=S)c1 90.4%
COCc1c(C(=O)N/N=C/C2CC=CCC2)nnn1-c1nonc1N (configuration not stated) 44.4%
Nc1c(Cl)cc(-c2csc(N3CCCC3c3nc4cc(Cl)c(Cl)cc4n3CCOCCO)n2)cc1Cl (configuration not stated) 36.9%
Cc1ccn2c(-c3csc(Nc4ccc(C(=O)O)cc4)n3)c(C)nc2c1 41.9%
C=CC1=C(C(=O)O)N2C(=O)[C@@H](NC(=O)/C(=N\OCC(=O)O)c3csc(N)n3)[C@H]2SC1 85.4%
Cc1ccc(CNC(=O)CSc2nnc3c(n2)[nH]c2ccc(F)cc23)cc1 96.1%
O=C(COc1cccc(F)c1)Oc1ccc(C(=O)c2ccccc2)cc1 89.8%
CN(C(=O)COC(=O)c1cc(-c2ccco2)nc2ccccc12)C1CCS(=O)(=O)C1 (configuration not stated) 64.5%
N#Cc1c(-c2cccs2)nc(SCC(=O)c2ccc(Br)cc2)[nH]c1=O 78.8%
COCCN(C(=S)Nc1ccccc1OC)C1CCN(C(C)C)CC1 44.6%
N#Cc1ccc(C(=O)Nc2cccc3cccnc23)c(F)c1 97.4%
Cc1ccccc1CC1(CO)CCCN(C(=O)c2cc(-c3ccccc3)no2)C1 (configuration not stated) 120%
Cc1ccc(NC(=O)COc2ccc(/C=N\NC(=O)c3cccnc3)cc2)cc1C 93%
OCCN1CCN(C(=S)c2ccc(-c3ccccc3)cc2)CC1 92.5%

inhibition, inactive:
Cc1csc2nc(COC(=O)c3cccc(N(C)C)c3)cc(=O)n12 -2.7%
COc1cc(OC)c(-n2cc(-c3ccc(Cl)cc3)[nH]c2=O)cc1Cl 0.7%
COc1cc(/C=N/NC(=O)c2cccnc2)ccc1OC(=O)c1cccc(Br)c1 1.7%
O=S(=O)(NCC1CN(S(=O)(=O)c2ccc3c(c2)OCCO3)C1)c1c(F)cccc1F -0.5%
O=C1CCC(CCC(=O)N2CCCC(C(=O)c3ccc(Cl)cc3)C2)=NN1 (configuration not stated) -3.2%
Cc1[nH]c2ccccc2c1C(=O)C(=O)NCc1nnnn1-c1cccc(F)c1 0.6%
C[C@H](CO)N1C[C@H](C)[C@H](CN(C)C(=O)c2ccncc2)OCc2ccccc2-c2c(n(C)c3ccccc23)C1=O 1.4%
Nc1ccccc1/C=N\N=C/c1ccccc1N -2.4%
CCc1ccc(C2C(C#N)=C(N)N(N3CCOCC3)C3=C2C(=O)CC(C)(C)C3)s1 (configuration not stated) -1.9%
CC(C)(C)c1ccc(SCCc2ccncc2)cc1 0%
COC(=O)C1=C(C)NC(=S)NC1c1ccc(OCC(=O)N2CC(C)OC(C)C2)c(OC)c1 (configuration not stated) -3.9%
O=C1CCC(C(=O)Nc2ccc(OC(F)F)cc2)N1 (configuration not stated) 1.3%
Cc1ccccc1CC1(CO)CCCN(Cc2ccc3c(c2)OCCO3)C1 (configuration not stated) -4%
COc1ccc2[nH]c3nc(SCC(=O)NC4CC4)nnc3c2c1 -4.6%
COc1cccc(NC(=O)CN(C)C(=O)CSC(=S)N2CCCC2)c1 -1.5%
CCCCOc1ccc(NC(=O)[C@@H]2CCCN2C(=O)C2CCN(S(=O)(=O)c3ccc(C)cc3)CC2)cc1 -0.4%
Cc1ccc(-c2csc(N3CCN(c4cc5c(cc4Cl)nc(-c4ccncc4)n5CCOCCO)CC3)n2)cc1 2.3%
CCCC(=O)N1CCC1(C)C(=O)NCc1ccc(C(C)C)cc1 (configuration not stated) 1.5%
CCCCSCCCNC(=O)C1CCC(CNS(=O)(=O)c2ccc(NC(C)=O)cc2)CC1 (configuration not stated) 1%
Cc1ccc(SCC2=NNC(=O)C2)cc1 0.5%
COc1cccc(COC(=O)C2CCN(S(=O)(=O)c3cccs3)CC2)c1OC 1.4%
CC(C)Cc1ccc(C(C)C(=N)N)cc1 (configuration not stated) -2%
CCOc1ccc(C(=O)NCC(=O)N2CCN(c3ccc(C(F)(F)F)cn3)CC2)cc1 -0.1%
CCN(CC)CCn1cnc2c1c(=O)n(CCOC(=O)c1cc(OC)c(OC)c(OC)c1)c(=O)n2C -2.8%
Cc1ccc(S(=O)(=O)N2CCN(C(=O)CCC(=O)NC3CCCc4ccccc43)CC2)cc1 (configuration not stated) -4.5%
COc1ccc(CCNC(=O)c2ccc(CS(=O)(=O)c3ccc(Br)cc3)o2)cc1OC -1.6%
COCCCNC(=O)[C@H]1N2C(=O)c3ccccc3C2SC1(C)C (some centres not stated) 0.9%
O=C(OCC(=O)N1CCCC1)c1ccc(Cl)nc1 -2.6%
O=C(OCC(=O)N1CCN(C(=O)c2ccco2)CC1)c1ccccc1Cc1ccccc1 -3.5%
Oc1ccccc1C=NC1CCCCC1N=Cc1ccccc1O (configuration not stated) 2.7%
CN(C(=O)COC(=O)Cc1ccccc1[N+](=O)[O-])C1CCS(=O)(=O)C1 (configuration not stated) -3.3%
CC1=C(C(=O)N2CCOCC2)CC(CC(=O)NCCCN(C)C)C(=O)N1Cc1ccc(C(C)(C)C)cc1 (configuration not stated) -2.8%
COc1ccc(-c2cc(C(F)(F)F)nc(S(C)(=O)=O)n2)cc1OC 0.2%
CCN(C(=O)COc1ccc(C(=O)c2ccccc2)cc1)c1ccccc1 -1.7%
O=C(N/N=C/c1ccccc1O)/C(=C/c1ccccc1)CCO 0.4%
O=C(c1cc2ccccc2s1)N1CCN(c2ccccn2)CC1 -0.1%
COc1ccc(C2=NOC(Cn3nc(C(=O)NCc4ccc5c(c4)OCO5)cc3-c3ccccc3)C2)cc1 (configuration not stated) 0.9%
CC(C)C(O)C1CCN(Cc2nc(Cc3ccccc3Cl)no2)CC1 (configuration not stated) -0.6%
O=c1nc(N2CCOCC2)nc2n1CCO2 4.3%
COc1cccc(/C=C/C(=O)OCC(=O)N2CCCc3ccccc32)c1 -1.7%
Cc1ccc2nc(-c3ccc(NC(=O)c4cccnc4)cc3)oc2c1 0.4%
C=CCn1c(=S)[nH]c2scc(-c3ccco3)c2c1=O 13.1%
CCOc1nnc(C)c2c(C)n(-c3cccc(Cl)c3)nc12 -2.6%
CCN1CCc2nc(NC(=O)c3cc(F)c(F)cc3Cl)sc2C1 -1.5%
S=C(NCCCc1ccccc1)Nc1ccc(Br)cc1 1.3%
O=C(CCc1ccccc1)Nc1ccc(NC(=O)C2CC2)nc1 -2.6%
COc1ccc(CCNC(=O)Nc2ccc3c(c2)c(=O)n(C)n3C)cc1OC 1.1%
COc1ccc2c(c1)CCc1c(C(=O)N3CCc4ccccc4C3)noc1-2 -1%
COc1ccccc1NC(=O)C(C)OC(=O)CC1CCCC1 (configuration not stated) -2.3%
CCOC(=O)CCc1c(C)c2ccc(OCc3nn[nH]n3)c(C)c2oc1=O 2.9%
CCCCNC(=O)c1c[nH]c2ccc(S(=O)(=O)Nc3ccc(OCC)cc3)cc2c1=O 4.4%
CSc1ccc(C#N)cc1NC(=O)c1ccc(Cl)cc1 -9.6%
O=C(/C=C/Nc1ccc(S(=O)(=O)Nc2cnc3ccccc3n2)cc1)c1cccnc1 5.4%
O=C(COC(=O)/C=C/c1ccc(Br)o1)Nc1cccc(S(=O)(=O)N2CCOCC2)c1 2.1%
O=C1c2ccccc2C(=O)N1CCC(O)C[N+](=O)[O-] (configuration not stated) 3.3%
Cc1c(C#N)c2ncn(CC#N)c(=O)c2n1-c1ccccc1 -3.8%
OCc1n[nH]c(CO)n1 -3.3%
COc1ccc(C2COC(=O)C2=N)c(NC(=O)c2ccccc2)c1 (configuration not stated) 1.3%
CCOc1cc(CO)ccc1OCC(=O)N1CCCCC1 -1.4%
CCCCc1nccn1CCn1ccnc1CCCC 1.5%
O=C1C(=O)N(CCN2CCOCC2)C(c2ccccn2)/C1=C(/O)c1ccc(Cl)cc1 (configuration not stated) -3.3%
CC(C)(C)OC(=O)NCCCCCC(=O)N/N=C/c1coc2ccccc2c1=O -1.9%
O=C(NCc1ccco1)C1CCCN(S(=O)(=O)c2ccccc2)C1 (configuration not stated) 2.1%
COC(=O)Cn1cnc2scc(-c3ccc(C)c(C)c3)c2c1=O 1.3%
CCCCC(=O)Nc1nc(C)c(-c2csc(Nc3ccc(Cl)cc3)n2)s1 -1.7%
O=C(c1c(F)cccc1Cl)N1CCN(c2ccccn2)CC1 -1.8%
O=C1OCCC1=COCCCCOC=C1CCOC1=O 0.1%
CCCC1C(=O)N2C(N(C)C)=Nc3ccc(C)cc3N2C1=O (configuration not stated) -0.2%
CN(C)Cc1c(O)ccc2c(=O)c(-c3ccccc3Cl)coc12 0.4%
Cn1c(Cc2csc(N)n2)nnc1SC/C=C/c1ccccc1 -1.7%
CCOc1ccc(NC(=O)c2ccc(NC(=O)CN3C(=O)C(=O)N(CC(C)C)C3=O)cc2)cc1 -3.1%
CC(C)NS(=O)(=O)c1ccc(OCC(=O)NC2CCCCCC2)cc1 -0.6%
CCC1(C)N(O)C(C)(C)C(c2ccc(OC)cc2)=[N+]1[O-] (configuration not stated) -1.7%
CCc1ccccc1NC(=O)CN1CCN(C(=O)c2cc(C3CC3)nn2-c2ccccc2)CC1 -3.2%
Cc1cc(-c2nnc(SCC(=O)Nc3ccc(F)cc3)n2N)n[nH]1 -1.1%
CC(C)(C)NC(=O)CSC(=Nc1ccccc1F)NC#N -0.7%
Cc1cc(OC(=O)c2ccccc2)c([N+](=O)[O-])c(=O)[nH]1 -3.5%
c1ccc(-c2ccnc3nc(-n4cccc4)nn23)cc1 -3.2%
CCOC(=O)C/C(C)=N\Nc1ccc([N+](=O)[O-])cc1[N+](=O)[O-] 2.8%
Cc1ccc(NC2=C(Cl)C(=O)OC2OC(=O)c2ccccc2C)cc1 (configuration not stated) -1.2%
Cc1ccc(C(C)(C)C)c(OCCCCN2CCCC2)c1 -0.8%
CCNC(=S)N1CCN(c2ncccn2)CC1 -5.9%
